The test system of experiment [1] is Mus musculus. Put plainly: Anticonvulsant activity in Swiss Albino mouse at 30 mg/kg, ip after 0.5 hr by MES test. It is filed as functional, organism-based. On the set-up: dose 30 mg/kg. The gist of the method:
(§1)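 Mice (Swiss, 20-25 g) given i.p. doses of 30, 100 and 300 mg/kg under ADD program protocols, three per group, examined at 0.5 and 4 h in MES, scPTZ, scSTY or scPIC seizure tests. Value is the minimum dose protecting half or more of the mice.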

Experiment [2] deals with Mus musculus. Put plainly: Anticonvulsant activity in Swiss Albino mouse at 300 mg/kg, ip after 0.5 hr by scPTZ test. On the set-up: dose 300 mg/kg. The class given is functional, organism-based. In outline: as §1
Experiment [3] relates to Mus musculus. Nature of the experiment: Anticonvulsant activity in Swiss Albino mouse at 300 mg/kg, ip after 4 hrs by scPIC test. It is filed as functional, organism-based. Also noted: dose 300 mg/kg. The gist of the method: as §1
The test system of experiment [4] is Mus musculus. Put plainly: Anticonvulsant activity in Swiss Albino mouse at 30 mg/kg, ip after 4 hrs by MES test. Also noted: dose 30 mg/kg. The class given is functional, organism-based. The gist of the method:
as §1

In experiment [5] the test system is Mus musculus. Nature of the experiment: Anticonvulsant activity in Swiss Albino mouse at 300 mg/kg, ip after 0.5 hr by scPIC test. It is filed as functional, organism-based. Also noted: dose 300 mg/kg. In outline: as §1
Experiment [6] concerns Mus musculus. Nature of the experiment: Neurotoxicity in Swiss Albino mouse at 100 mg/kg, ip after 4 hrs by rotarod test. It is filed as functional, organism-based. Also noted: dose 100 mg/kg. The gist of the method: (§2)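 Swiss mice (20-25 g) are trained on an accelerating rotorod (10 rpm, 3.2 cm rod), then injected i.p. at 30, 100 or 300 mg/kg, with three per group. Neurotoxicity means failure to keep equilibrium for at least 1 min in each of three trials, checked at 0.5 and 4 h. The value reported is the minimum dose affecting half or more of the mice.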
In general terms: The rotarod test checks motor coordination on a turning rod.

Experiment [7] deals with Mus musculus. Nature of the experiment: Analgesic activity in Swiss Albino mouse assessed as number of acetic acid-induced writhing per 30 min after 100 mg/kg, ip. The class given is functional. The gist of the method: (§3)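 Mice in groups of six dosed i.p. at 100 mg/kg, controls receiving 30% v/v PEG 400 in water. Writhing induced by i.p. 0.1 mL of 3% v/v acetic acid 1 h after drug. Writhes (abdominal stretch with at least one hind limb extended) counted over 30 min; % inhibition calculated. Mean ± SEM, Student's t test.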
In general terms: In writhing tests, fewer writhes than in controls are read as antinociception.

The subject of experiment [8] is Mus musculus. Put plainly: Analgesic activity in Swiss Albino mouse assessed as inhibition of acetic acid-induced writhing responses at 100 mg/kg, ip. The class given is functional. The gist of the method:
as §3

Experiment [9] has as its system Mus musculus. Put plainly: Anticonvulsant activity in Swiss Albino mouse at 300 mg/kg, ip after 4 hrs by scSTY test. It is filed as functional, organism-based. On the set-up: dose 300 mg/kg. In outline: as §1
Experiment [10] relates to Mus musculus. Nature of the experiment: Anticonvulsant activity in Swiss Albino mouse at 300 mg/kg, ip after 0.5 hr by scSTY test. The class given is functional, organism-based. Also noted: dose 300 mg/kg. The gist of the method:
as §1

Experiment [11] concerns Mus musculus. Nature of the experiment: Neurotoxicity in Swiss Albino mouse at 100 mg/kg, ip after 0.5 hr by rotarod test. The class given is functional, organism-based. On the set-up: dose 100 mg/kg. In outline: as §2

Calls of active or inactive are those of the source. No cut-off for these calls is given here.

Turning to `O=C1NC(=O)C(c2ccccc2)(c2ccccc2)N1`, the result in the experiment on Mus musculus [1], in the experiment on Mus musculus [4], in the experiment with Mus musculus [6] and in the experiment on Mus musculus [11] was Active. In addition, the result with Mus musculus [2], with Mus musculus [3], in the experiment with Mus musculus [5], with Mus musculus [7], in the experiment with Mus musculus [8] and in the experiment with Mus musculus [9] was inactive. Besides, in the experiment on Mus musculus [10], the result was inactive.

These data come from ChEMBL document CHEMBL1139875, “Discovery of 4-aminobutyric acid derivatives possessing anticonvulsant and antinociceptive activities: a hybrid pharmacophore approach” (2007).
